Published values collected from several papers.
Compare with care: the assays were run in different laboratories.
CYP2D6: Cytochrome P450 2D6 (CYP2D6, Homo sapiens, UniProt P10635)

| Structure (SMILES) | tested on | test | system | setting | endpoint | result |
| --- | --- | --- | --- | --- | --- | --- |
| N=c1c2c(-c3ccccc3)c(-c3ccccc3)n(Cc3ccccc3)c2ncn1[C@H]1CC[C@H](O)CC1 | – | – | male beagle dog, plasma | intravenous, 0.5 mg/kg, single dose | Vd | 15.9 L/kg |
| CN[C@@H](C)C(=O)N[C@H]1CN(C(=O)CC(C)C)CC[C@H]2CC[C@@H](C(=O)NC(c3ccccc3)c3ccccc3)N2C1=O | – | – | beagle dog, plasma | oral, 10 mg/kg | half-life | 27 h |
| COC(=O)C1CCN(C(=O)c2ccc(NCc3cnc4nc(N)nc(N)c4n3)cc2)CC1 | CYP2D6 | enzyme activity, inhibitor, luciferase | – | 10 µM | inhibition | -27.7% |
| C=C[C@H]1C[N@@]2CC[C@H]1C[C@@H]2[C@@H](O)c1ccnc2ccc(OC)cc12 | CYP2D6 | enzyme activity, inhibitor | human, liver microsomes | 10 µM | inhibition | 87% |
| CCC[C@@](N)(CO)CCc1ccc(OCCCCCC(C)C)cc1 | CYP2D6 | enzyme activity, inhibitor | – | – | IC50 | 32 µM |
| O=C[C@H](C[C@@H]1CCNC1=O)NC(=O)[C@H](CC1CCCCC1)NC(=O)c1cc2ccccc2[nH]1 | – | – | dog, plasma | intravenous, 8 mg/kg | AUC | 14500 ng·h/mL |
| Cc1ncc(C)n2nc(/C=C/c3nc(N4CCCC4)cc(N4CCOCC4)n3)nc12 | – | – | male beagle dog, plasma | oral, 0.3 mg/kg | half-life | 3.7 h |
| COC(=O)C1CCN(C(=O)c2ccc(N(C)Cc3cnc4nc(N)nc(N)c4n3)cc2)CC1 | CYP2D6 | enzyme activity, inhibitor, luciferase | – | 10 µM | inhibition | -32.7% |
